Calls of active or inactive are those of the source. The calls are words filed in the database; no cut-off is given here.
What was measured:
[1] = test system: Escherichia coli; experiment: Antimicrobial activity against enteropathogenic Escherichia coli assessed as inhibition of type 3 secretion by gel electrophoresis; assay type: functional, organism-based
Method in brief: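 EPEC cultured 24 h with test material, then centrifuged to give a bacterial pellet and a supernatant holding all secreted proteins. The pellet was inspected by eye, and samples that clearly shrank it were excluded as having general antibiotic or cytotoxic action.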

[2] = test system: Globisporangium ultimum; experiment: Antimicrobial activity against Pythium ultimum assessed per disk; assay type: functional
[3] = test system: Escherichia coli; experiment: Antimicrobial activity against Escherichia coli; assay type: functional, organism-based
[4] = test system: Stenotrophomonas maltophilia; experiment: Antimicrobial activity against Xanthomonas maltophilia assessed per disk; assay type: functional
[5] = test system: Enterococcus; experiment: Antimicrobial activity against vancomycin-resistant Enterococcus assessed per disk; assay type: functional
[6] = test system: Staphylococcus aureus; experiment: Antimicrobial activity against methicillin-resistant Staphylococcus aureus assessed per disk; assay type: functional

Structure (SMILES)	IC50 [1] [µM]	MIC [2] [µg]	Activity [3]	MIC [4] [µg]	MIC [5] [µg]	MIC [6] [µg]	Activity [1]
CCCCCCCCC[C@H](CCCCCCCC(C)=O)O[C@@H]1O[C@H](CO)[C@@H](O)[C@H](O)[C@H]1O[C@@H]1O[C@H](CO[C@@H]2O[C@H](C)[C@H](O)[C@H](O)[C@@H]2O)[C@@H](OC(C)=O)[C@H](OC(=O)CCC)[C@H]1O[C@@H]1O[C@@H](C)[C@H](O)[C@@H](OC(=O)CCC)[C@@H]1O	20						
CCCCCCCCC[C@H](CCCCCCCC(C)=O)O[C@@H]1O[C@H](CO)[C@@H](O)[C@H](O)[C@H]1O[C@@H]1O[C@H](CO[C@@H]2O[C@H](C)[C@H](O)[C@H](O)[C@@H]2O)[C@@H](OC(C)=O)[C@H](OC(=O)CCC)[C@H]1O[C@@H]1O[C@@H](C)[C@H](O)[C@@H](O)[C@@H]1O [CAMINOSIDES A]	20	50	inactive	25	12.5	12.5	Active
CCCCCCCCC[C@H](CCCCCCCC(C)=O)O[C@@H]1O[C@H](COC(C)=O)[C@@H](OC(C)=O)[C@H](OC(C)=O)[C@H]1O[C@@H]1O[C@H](CO[C@@H]2O[C@H](C)[C@H](OC(C)=O)[C@H](OC(C)=O)[C@@H]2OC(C)=O)[C@@H](OC(C)=O)[C@H](OC(=O)CCC)[C@H]1O[C@@H]1O[C@@H](C)[C@H](OC(C)=O)[C@@H](OC(C)=O)[C@@H]1OC(C)=O [CAMINOSIDE A PERACETATE]		>100		>25	>100	>100	inactive
